Experimental data as given in ChEMBL document CHEMBL5154945, “Discovery and Optimization of Pyrrolopyrimidine Derivatives as Selective Disruptors of the Perinucleolar Compartment, a Marker of Tumor Progression toward Metastasis” (J Med Chem, 2022).
The source made the active and inactive calls. No cut-off for these calls is given here.

Tests used:
[1] = molecular target: Alpha-1A adrenergic receptor (Homo sapiens) (UniProt P35348); assay: Binding affinity to alpha1A receptor (unknown origin) at 10000 nM by radioligand displacement assay relative to control
Alpha-1A adrenergic receptor (Homo sapiens), sequence (P35348 whole entry): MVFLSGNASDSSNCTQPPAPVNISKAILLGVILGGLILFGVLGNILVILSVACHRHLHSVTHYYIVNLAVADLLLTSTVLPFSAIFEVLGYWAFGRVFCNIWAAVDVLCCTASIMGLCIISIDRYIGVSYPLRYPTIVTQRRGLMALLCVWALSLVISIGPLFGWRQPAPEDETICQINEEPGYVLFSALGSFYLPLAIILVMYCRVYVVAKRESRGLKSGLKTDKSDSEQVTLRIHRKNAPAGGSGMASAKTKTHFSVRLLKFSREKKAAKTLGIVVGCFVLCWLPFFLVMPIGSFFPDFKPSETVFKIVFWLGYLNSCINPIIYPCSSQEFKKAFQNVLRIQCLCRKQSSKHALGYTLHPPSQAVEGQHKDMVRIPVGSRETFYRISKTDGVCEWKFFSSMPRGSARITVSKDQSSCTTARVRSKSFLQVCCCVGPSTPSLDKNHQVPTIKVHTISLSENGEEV

[2] = molecular target: Sodium-dependent noradrenaline transporter (Homo sapiens) (UniProt P23975); assay: Binding affinity to NET receptor (unknown origin) at 10000 nM by radioligand displacement assay relative to control
Sodium-dependent noradrenaline transporter (Homo sapiens), sequence (P23975 whole entry): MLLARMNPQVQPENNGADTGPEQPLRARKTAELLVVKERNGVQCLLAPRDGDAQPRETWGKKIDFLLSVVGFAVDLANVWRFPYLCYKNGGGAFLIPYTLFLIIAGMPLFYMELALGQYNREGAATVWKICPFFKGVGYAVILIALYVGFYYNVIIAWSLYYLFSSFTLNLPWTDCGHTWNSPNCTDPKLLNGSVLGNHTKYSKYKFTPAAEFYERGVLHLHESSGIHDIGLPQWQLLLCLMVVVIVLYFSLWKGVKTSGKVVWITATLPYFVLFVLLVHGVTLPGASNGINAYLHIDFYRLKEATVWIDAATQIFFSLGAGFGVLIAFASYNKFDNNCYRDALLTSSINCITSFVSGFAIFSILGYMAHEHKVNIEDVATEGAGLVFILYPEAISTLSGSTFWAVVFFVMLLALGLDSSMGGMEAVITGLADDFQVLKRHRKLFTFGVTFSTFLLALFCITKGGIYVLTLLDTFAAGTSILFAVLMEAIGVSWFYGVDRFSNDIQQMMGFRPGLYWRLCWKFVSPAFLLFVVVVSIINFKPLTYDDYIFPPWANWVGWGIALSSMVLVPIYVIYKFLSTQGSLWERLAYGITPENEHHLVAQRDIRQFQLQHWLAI

[3] = mouse, in vivo, ip, 50 mg/kg, 48 h
T47D = assay: Anticancer activity against human T47D cells assessed as cell growth inhibition; format: functional, cell-based; conditions: dose 1-100 µM, DDE = dose-dependent effect
[4] = Cmax in female BALB/c mouse at 5 mg/kg, ip at 30 min by LC-MS/MS analysis; format: ADME, organism-based; parameters: time 30 min, dose 5 mg/kg, route ip; conditions: in vivo, 0.5 h
In short: (§1)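 Fed female BALB/c mice, about 6–8 weeks old and 25–30 g, received a single IP dose of 5 or 25 mpk in NMP/PEG400/HP-β-CD aqueous vehicle (0.5 mg/mL for the 5 mpk dose). Three mice per time point were sampled up to 48 h by retro-orbital bleed under isoflurane into K2EDTA. Plasma was spun at 2000 g, 4 °C, frozen at -80 °C, and assayed by LC/MS/MS.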

LOX IMVI = assay: Anticancer activity against human LOX IMVI cells assessed as cell growth inhibition; format: functional, cell-based; conditions: dose 1-100 µM, DDE = dose-dependent effect
[5] = Cmax in female BALB/c mouse at 25 mg/kg, ip at 30 min by L-MS/MS analysis; format: ADME, organism-based; parameters: dose 25 mg/kg, time 30 min, route ip; conditions: in vivo, 0.5 h; in short: as §1
K562 = assay: Anticancer activity against human K562 cells assessed as cell growth inhibition; format: functional, cell-based; conditions: dose 1-100 µM, DDE = dose-dependent effect
SNB-19 = assay: Anticancer activity against human SNB-19 cells assessed as cell growth inhibition; format: functional, cell-based; conditions: dose 1-100 µM, DDE = dose-dependent effect
MOLT-4 = assay: Anticancer activity against human MOLT-4 cells assessed as cell growth inhibition; format: functional, cell-based; conditions: dose 1-100 µM, DDE = dose-dependent effect
[6] = molecular target: Sigma intracellular receptor 2 (Homo sapiens, UniProt Q5BJF2); assay: Binding affinity to sigma2 receptor (unknown origin) by radioligand displacement assay
Sigma intracellular receptor 2, sequence (Q5BJF2 whole entry): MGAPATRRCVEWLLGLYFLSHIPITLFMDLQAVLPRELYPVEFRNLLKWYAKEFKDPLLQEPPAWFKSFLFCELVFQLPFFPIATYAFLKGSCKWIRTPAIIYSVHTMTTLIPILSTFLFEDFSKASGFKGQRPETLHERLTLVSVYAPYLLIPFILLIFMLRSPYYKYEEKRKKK

U-251 = assay: Anticancer activity against human U-251 cells assessed as cell growth inhibition; format: functional, cell-based; conditions: dose 1-100 µM, DDE = dose-dependent effect
[7] = molecular target: GABA-A receptor; anion channel (Homo sapiens) (UniProt P14867+P47870+P18507+P28472+P48169+Q99928+Q9UN88+P34903+O00591+O14764+Q8N1C3+P18505+P78334+P47869+P31644+Q16445); assay: Binding affinity to GABAA receptor (unknown origin) at 10000 nM by radioligand displacement assay relative to control; format: protein-complex assay
UO-31 = assay: Anticancer activity against human UO-31 cells assessed as cell growth inhibition; format: functional, cell-based; conditions: dose 1-100 µM, DDE = dose-dependent effect
[8] = molecular target: Kappa-type opioid receptor (Homo sapiens) (UniProt P41145); assay: Binding affinity to KOR receptor (unknown origin) at 10000 nM by radioligand displacement assay relative to control
Kappa-type opioid receptor (Homo sapiens), sequence (P41145 whole entry): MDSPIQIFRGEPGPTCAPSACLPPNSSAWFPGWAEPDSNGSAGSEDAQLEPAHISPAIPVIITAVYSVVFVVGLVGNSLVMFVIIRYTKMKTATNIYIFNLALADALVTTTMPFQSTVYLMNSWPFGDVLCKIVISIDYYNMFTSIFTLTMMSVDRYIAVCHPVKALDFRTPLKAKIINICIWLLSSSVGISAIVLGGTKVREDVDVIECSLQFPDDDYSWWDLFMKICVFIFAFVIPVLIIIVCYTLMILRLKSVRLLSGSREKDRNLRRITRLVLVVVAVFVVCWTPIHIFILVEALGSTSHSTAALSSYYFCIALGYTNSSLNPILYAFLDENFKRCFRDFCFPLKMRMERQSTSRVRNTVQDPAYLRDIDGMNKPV

[9] = molecular target: 5-hydroxytryptamine receptor 7 (Homo sapiens) (UniProt P34969); assay: Binding affinity to 5-HT7 receptor (unknown origin) at 10000 nM by radioligand displacement assay relative to control
5-hydroxytryptamine receptor 7 (Homo sapiens), sequence (P34969 whole entry): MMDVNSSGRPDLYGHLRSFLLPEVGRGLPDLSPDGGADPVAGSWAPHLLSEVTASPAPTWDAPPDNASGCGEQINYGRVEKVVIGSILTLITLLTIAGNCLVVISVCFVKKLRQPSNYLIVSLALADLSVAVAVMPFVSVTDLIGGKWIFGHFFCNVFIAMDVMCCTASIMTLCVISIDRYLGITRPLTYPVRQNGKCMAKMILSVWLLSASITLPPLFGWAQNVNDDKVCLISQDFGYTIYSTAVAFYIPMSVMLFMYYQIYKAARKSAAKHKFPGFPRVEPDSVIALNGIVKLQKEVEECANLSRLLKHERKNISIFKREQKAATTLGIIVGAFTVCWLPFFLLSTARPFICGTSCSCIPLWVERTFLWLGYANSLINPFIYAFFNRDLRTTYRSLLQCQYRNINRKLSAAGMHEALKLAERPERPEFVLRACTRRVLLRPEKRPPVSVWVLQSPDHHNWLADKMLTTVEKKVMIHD

SF-539 = assay: Anticancer activity against human SF-539 cells assessed as cell growth inhibition; format: functional, cell-based; conditions: dose 1-100 µM, DDE = dose-dependent effect
TK-10 = assay: Anticancer activity against human TK-10 cells assessed as cell growth inhibition; format: functional, cell-based; conditions: dose 1-100 µM, DDE = dose-dependent effect
[10] = Tmax in female BALB/c mouse at 5 mg/kg, ip and measured upto 48 hrs by LC-MS/MS analysis; format: ADME, organism-based; conditions: in vivo; in short: as §1
UACC-257 = assay: Anticancer activity against human UACC-257 cells assessed as cell growth inhibition; format: functional, cell-based; conditions: dose 1-100 µM, DDE = dose-dependent effect
OVCAR-3 = assay: Anticancer activity against human OVCAR-3 cells assessed as cell growth inhibition; format: functional, cell-based; conditions: dose 1-100 µM, DDE = dose-dependent effect
[11] = molecular target: 5-hydroxytryptamine receptor 6 (Homo sapiens) (UniProt P50406); assay: Binding affinity to 5-HT6 receptor (unknown origin) at 10000 nM by radioligand displacement assay relative to control
5-hydroxytryptamine receptor 6 (Homo sapiens), sequence (P50406 whole entry): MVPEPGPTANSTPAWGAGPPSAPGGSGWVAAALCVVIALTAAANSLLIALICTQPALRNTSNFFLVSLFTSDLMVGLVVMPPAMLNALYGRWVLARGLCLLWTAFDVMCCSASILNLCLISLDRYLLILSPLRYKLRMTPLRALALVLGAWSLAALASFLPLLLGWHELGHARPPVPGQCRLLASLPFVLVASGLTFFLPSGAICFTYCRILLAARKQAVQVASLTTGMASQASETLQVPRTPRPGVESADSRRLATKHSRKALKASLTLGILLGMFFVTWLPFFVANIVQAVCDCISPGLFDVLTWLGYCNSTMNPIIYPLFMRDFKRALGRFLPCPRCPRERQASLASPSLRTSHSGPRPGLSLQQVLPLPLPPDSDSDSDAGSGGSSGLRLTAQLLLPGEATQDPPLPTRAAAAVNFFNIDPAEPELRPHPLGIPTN

MDA-MB-468 = assay: Anticancer activity against human MDA-MB-468 cells assessed as cell growth inhibition; format: functional, cell-based; conditions: dose 1-100 µM, DDE = dose-dependent effect
PC-3M = assay: Antiproliferative activity against human PC-3M cells expressing PTB/GFP fusion protein assessed as disruption of RNA synthesis marker RP-194 at 1 uM and measured after 1 hr by DAPI staining based immunofluorescence microscopy; format: functional, cell-based
In short: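 50,000 PC3M cells on chamber slides were treated with 1 μM compound for 1 h at 37 °C, then fixed in 4% paraformaldehyde for 15 min, permeabilized with 0.3% Triton X-100 and blocked in 3% BSA. Primary antibodies were anti-RPA194 (1:200) and anti-NOPP140 (1:100), overnight at 4 °C, followed by secondary antibodies and DAPI mounting. Confocal images at 63×, three images of about 200 cells per group; counts of bright objects were normalized to DAPI-stained nuclei.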

HCT-116 = assay: Anticancer activity against human HCT-116 cells assessed as cell growth inhibition; format: functional, cell-based; conditions: dose 1-100 µM, DDE = dose-dependent effect
[12] = AUC (0 to 48 hrs) in female BALB/c mouse at 25 mg/kg, ip at 48 hrs by LC-MS/MS analysis; format: ADME, organism-based; parameters: time 48 hrs, dose 25 mg/kg, route ip; conditions: in vivo
In short: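 Fed female BALB/c mice, about 6–8 weeks old and 25–30 g, received a single IP dose. The vehicle was 5-10% NMP + 20% PEG400 + 70-75% (25% HP-β-CD in water), with the drug at 2.5/0.5 mg/mL. Blood was taken by retro-orbital puncture under isoflurane into K2EDTA tubes, 3 mice per time point, over 48 h. Plasma was prepared at 2000 g, 5 min, 4 °C, and measured by LC/MS/MS.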

[13] = molecular target: Muscarinic acetylcholine receptor M3 (Homo sapiens) (UniProt P20309); assay: Binding affinity to M3 receptor (unknown origin) at 10000 nM by radioligand displacement assay relative to control
Muscarinic acetylcholine receptor M3 (Homo sapiens), sequence (P20309 whole entry, looked up): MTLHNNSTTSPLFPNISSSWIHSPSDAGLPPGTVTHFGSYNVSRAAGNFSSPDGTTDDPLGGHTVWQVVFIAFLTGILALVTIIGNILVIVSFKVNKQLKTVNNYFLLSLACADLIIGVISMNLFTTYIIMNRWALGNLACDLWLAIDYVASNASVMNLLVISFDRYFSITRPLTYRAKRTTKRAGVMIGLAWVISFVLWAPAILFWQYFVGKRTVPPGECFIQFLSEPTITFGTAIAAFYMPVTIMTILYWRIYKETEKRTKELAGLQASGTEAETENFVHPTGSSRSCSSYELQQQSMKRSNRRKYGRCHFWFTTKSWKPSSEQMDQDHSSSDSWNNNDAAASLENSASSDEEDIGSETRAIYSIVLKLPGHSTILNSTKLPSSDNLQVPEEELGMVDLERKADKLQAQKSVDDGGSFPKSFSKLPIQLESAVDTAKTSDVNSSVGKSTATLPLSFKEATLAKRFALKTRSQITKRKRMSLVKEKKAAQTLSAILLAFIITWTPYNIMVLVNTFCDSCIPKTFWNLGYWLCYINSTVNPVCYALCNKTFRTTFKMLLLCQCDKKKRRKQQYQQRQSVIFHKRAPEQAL

[14] = molecular target: Alpha-2C adrenergic receptor (Homo sapiens, UniProt P18825); assay: Binding affinity to alpha2C receptor (unknown origin) by radioligand displacement assay
Alpha-2C adrenergic receptor, sequence (P18825 whole entry): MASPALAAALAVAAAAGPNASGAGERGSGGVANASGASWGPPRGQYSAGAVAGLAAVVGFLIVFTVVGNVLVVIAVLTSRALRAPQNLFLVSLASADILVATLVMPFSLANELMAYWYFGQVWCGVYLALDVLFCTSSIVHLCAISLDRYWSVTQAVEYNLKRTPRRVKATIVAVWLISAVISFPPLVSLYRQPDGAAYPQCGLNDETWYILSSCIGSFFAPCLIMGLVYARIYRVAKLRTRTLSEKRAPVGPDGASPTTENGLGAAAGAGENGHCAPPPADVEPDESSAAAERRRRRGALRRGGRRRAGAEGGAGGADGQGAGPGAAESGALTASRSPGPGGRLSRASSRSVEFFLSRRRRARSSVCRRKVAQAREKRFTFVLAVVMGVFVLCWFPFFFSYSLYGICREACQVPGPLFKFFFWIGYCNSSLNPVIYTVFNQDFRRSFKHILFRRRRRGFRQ

MDA-MB-435 = assay: Anticancer activity against human MDA-MB-435 cells assessed as cell growth inhibition; format: functional, cell-based; conditions: dose 1-100 µM, DDE = dose-dependent effect
[15] = molecular target: 5-hydroxytryptamine receptor 2B (Homo sapiens) (UniProt P41595); assay: Binding affinity to 5-HT2B receptor (unknown origin) at 10000 nM by radioligand displacement assay relative to control
5-hydroxytryptamine receptor 2B (Homo sapiens), sequence (P41595 whole entry): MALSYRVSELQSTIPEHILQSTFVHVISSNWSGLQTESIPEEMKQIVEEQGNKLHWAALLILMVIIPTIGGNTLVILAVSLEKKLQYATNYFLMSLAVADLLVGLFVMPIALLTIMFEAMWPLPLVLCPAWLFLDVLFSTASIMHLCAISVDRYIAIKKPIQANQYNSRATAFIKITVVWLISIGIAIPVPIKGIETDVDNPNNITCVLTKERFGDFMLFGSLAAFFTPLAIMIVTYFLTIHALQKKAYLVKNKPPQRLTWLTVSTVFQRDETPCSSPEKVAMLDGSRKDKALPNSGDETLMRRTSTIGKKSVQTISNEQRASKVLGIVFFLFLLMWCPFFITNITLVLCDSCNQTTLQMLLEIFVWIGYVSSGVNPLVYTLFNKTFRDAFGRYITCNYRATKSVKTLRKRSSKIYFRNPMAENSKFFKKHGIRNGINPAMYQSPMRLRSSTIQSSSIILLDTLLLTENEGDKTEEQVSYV

SN12C = assay: Anticancer activity against human SN12C cells assessed as cell growth inhibition; format: functional, cell-based; conditions: dose 1-100 µM, DDE = dose-dependent effect
[16] = molecular target: D(4) dopamine receptor (Homo sapiens) (UniProt P21917); assay: Binding affinity to D4 receptor (unknown origin) at 10000 nM by radioligand displacement assay relative to control
D(4) dopamine receptor (Homo sapiens), sequence (P21917 whole entry): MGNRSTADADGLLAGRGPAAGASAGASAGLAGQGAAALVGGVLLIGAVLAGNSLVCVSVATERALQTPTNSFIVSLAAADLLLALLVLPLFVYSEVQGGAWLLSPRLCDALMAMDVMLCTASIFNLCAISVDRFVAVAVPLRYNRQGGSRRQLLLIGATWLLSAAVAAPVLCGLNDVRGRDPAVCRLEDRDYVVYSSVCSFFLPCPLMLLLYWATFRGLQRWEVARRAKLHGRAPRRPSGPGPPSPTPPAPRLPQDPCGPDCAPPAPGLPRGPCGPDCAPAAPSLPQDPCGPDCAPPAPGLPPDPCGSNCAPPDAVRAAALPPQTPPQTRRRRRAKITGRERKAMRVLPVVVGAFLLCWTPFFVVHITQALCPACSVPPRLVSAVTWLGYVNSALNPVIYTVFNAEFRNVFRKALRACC

UACC-62 = assay: Anticancer activity against human UACC-62 cells assessed as cell growth inhibition; format: functional, cell-based; conditions: dose 1-100 µM, DDE = dose-dependent effect
[17] = mouse, in vivo, ip, 50 mg/kg, 48 h; remark: listed apart in the source
[18] = molecular target: Alpha-2B adrenergic receptor (Homo sapiens) (UniProt P18089); assay: Binding affinity to alpha2B receptor (unknown origin) at 10000 nM by radioligand displacement assay relative to control
Alpha-2B adrenergic receptor (Homo sapiens), sequence (P18089 whole entry): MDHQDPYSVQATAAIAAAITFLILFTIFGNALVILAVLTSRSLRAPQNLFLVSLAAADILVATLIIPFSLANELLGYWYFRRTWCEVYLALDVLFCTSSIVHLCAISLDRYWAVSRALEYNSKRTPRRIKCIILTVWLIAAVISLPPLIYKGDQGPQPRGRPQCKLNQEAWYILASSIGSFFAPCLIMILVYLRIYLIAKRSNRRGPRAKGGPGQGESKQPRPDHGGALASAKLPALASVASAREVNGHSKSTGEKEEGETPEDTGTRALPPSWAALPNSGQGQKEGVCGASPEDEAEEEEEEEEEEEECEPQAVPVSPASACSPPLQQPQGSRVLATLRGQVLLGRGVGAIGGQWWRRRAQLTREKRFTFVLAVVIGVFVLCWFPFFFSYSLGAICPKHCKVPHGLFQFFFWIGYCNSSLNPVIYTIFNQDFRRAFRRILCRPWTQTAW

## N=c1c2c(-c3ccccc3)c(-c3ccccc3)n(Cc3ccccc3)c2ncn1[C@H]1CC[C@H](O)CC1 [ML-246]
[1]
  Activity: < 50%
[2]
  Activity: < 50%
[3]
  beta t1/2: 16.4 min
T47D
  Activity: Dde
[4]
  Cmax: 0.91 µM
LOX IMVI
  Activity: Dde
[5]
  Cmax: 6.17 µM
K562
  Activity: Dde
SNB-19
  Activity: Dde
MOLT-4
  Activity: Dde
[6]
  Ki: 244 nM
U-251
  Activity: Dde
[7]
  Activity: < 50%
UO-31
  Activity: Dde
[8]
  Activity: < 50%
[9]
  Activity: < 50%
SF-539
  Activity: Dde
TK-10
  Activity: Dde
[10]
  Tmax: 15 min
UACC-257
  Activity: Dde
OVCAR-3
  Activity: Dde
[11]
  Activity: < 50%
MDA-MB-468
  Activity: Dde
PC-3M
  Activity: Active
HCT-116
  Activity: Dde
[12]
  AUC: 57.64 µM·h
[13]
  Activity: < 50%
[14]
  Ki: 1210 nM
MDA-MB-435
  Activity: Dde
[15]
  Activity: < 50%
SN12C
  Activity: Dde
[16]
  Activity: < 50%
UACC-62
  Activity: Dde
[17]
  AUC: 231.77 µM·h
[18]
  Activity: < 50%
